Reference: ChEMBL document CHEMBL1938381, “Design, synthesis, and structure-activity relationship studies of conformationally restricted mutilin 14-carbamates” (2012)

How the values were obtained:
Format in all cases: functional
Staphylococcus aureus [1] = assay: Antibacterial activity against methicillin-susceptible Staphylococcus aureus by agar microdilution method
Method in brief: (§1)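 MIC by agar microdilution following NCCLS standard M7-A6 (2003), tested against clinical isolates: MRSA n = 6, MRSE n = 5, MSSA n = 5, MSSE n = 5; values given as a single MIC or a range across isolates.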

Staphylococcus aureus [2] = assay: Antibacterial activity against methicillin-resistant Staphylococcus aureus by agar microdilution method; method in brief: as §1
[3] = system: Staphylococcus epidermidis; assay: Antibacterial activity against methicillin-resistant Staphylococcus epidermidis by agar microdilution method; method in brief: as §1
[4] = system: Staphylococcus epidermidis; assay: Antibacterial activity against methicillin-susceptible Staphylococcus epidermidis by agar microdilution method; method in brief: as §1
[5] = system: Staphylococcus epidermidis; assay: Ratio of Linezolid MIC to compound MIC for methicillin-susceptible Staphylococcus epidermidis
Streptococcus pneumoniae [6] = assay: Ratio of Linezolid MIC to compound MIC for Streptococcus pneumoniae
Streptococcus pneumoniae [7] = assay: Antibacterial activity against Streptococcus pneumoniae by agar microdilution method
Method in brief: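 MIC read by agar microdilution following NCCLS standard M7-A6 (2003), against a panel of 3 Streptococcus pneumoniae clinical isolates. Values in µg/mL, given as a range where the isolates differed.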

Staphylococcus aureus [8] = assay: Ratio of Linezolid MIC to compound MIC for methicillin-susceptible Staphylococcus aureus

C=C[C@]1(C)C[C@@H](OC(=O)N2Cc3ccccc3C2=O)[C@]2(C)[C@H](C)CC[C@]3(CCC(=O)[C@H]32)[C@@H](C)[C@@H]1O
0.125 µg/mL: MIC (Staphylococcus aureus [1]) | MIC (Staphylococcus aureus [2]) | MIC [3] | MIC [4] | MIC (Streptococcus pneumoniae [7])
4: Ratio [5] | Ratio (Streptococcus pneumoniae [6]) | Ratio (Staphylococcus aureus [8])

C=C[C@]1(C)C[C@@H](OC(=O)N2Cc3c(OC)cccc3C2=O)[C@]2(C)[C@H](C)CC[C@]3(CCC(=O)[C@H]32)[C@@H](C)[C@@H]1O
4 µg/mL: MIC (Streptococcus pneumoniae [7])
2 µg/mL: MIC (Staphylococcus aureus [1]) | MIC (Staphylococcus aureus [2]) | MIC [3] | MIC [4]

C=C[C@]1(C)C[C@@H](OC(=O)N2Cc3c(cccc3[N+](=O)[O-])C2=O)[C@]2(C)[C@H](C)CC[C@]3(CCC(=O)[C@H]32)[C@@H](C)[C@@H]1O
0.5 µg/mL: MIC (Staphylococcus aureus [1]) | MIC (Staphylococcus aureus [2]) | MIC [3] | MIC [4] | MIC (Streptococcus pneumoniae [7])

C=C[C@]1(C)C[C@@H](OC(=O)N2Cc3ccc([N+](=O)[O-])cc3C2=O)[C@]2(C)[C@H](C)CC[C@]3(CCC(=O)[C@H]32)[C@@H](C)[C@@H]1O
0.5 µg/mL: MIC (Staphylococcus aureus [1]) | MIC (Staphylococcus aureus [2]) | MIC [3] | MIC [4] | MIC (Streptococcus pneumoniae [7])

C=C[C@]1(C)C[C@@H](OC(=O)N2Cc3cc(N4CCOCC4)ccc3C2=O)[C@]2(C)[C@H](C)CC[C@]3(CCC(=O)[C@H]32)[C@@H](C)[C@@H]1O
0.5 µg/mL: MIC (Staphylococcus aureus [1]) | MIC (Staphylococcus aureus [2]) | MIC [3] | MIC [4] | MIC (Streptococcus pneumoniae [7])

C=C[C@]1(C)C[C@@H](OC(=O)N2Cc3cc(N4CCCCC4)ccc3C2=O)[C@]2(C)[C@H](C)CC[C@]3(CCC(=O)[C@H]32)[C@@H](C)[C@@H]1O
4 µg/mL: MIC (Streptococcus pneumoniae [7])
2 µg/mL: MIC (Staphylococcus aureus [1]) | MIC (Staphylococcus aureus [2]) | MIC [3] | MIC [4]

C=C[C@]1(C)C[C@@H](OC(=O)N2Cc3cc(NCc4ccccc4)ccc3C2=O)[C@]2(C)[C@H](C)CC[C@]3(CCC(=O)[C@H]32)[C@@H](C)[C@@H]1O
2 µg/mL: MIC (Staphylococcus aureus [1]) | MIC (Staphylococcus aureus [2]) | MIC [3] | MIC [4] | MIC (Streptococcus pneumoniae [7])

C=C[C@]1(C)C[C@@H](OC(=O)N2Cc3cc(NC(=O)C(F)(F)F)ccc3C2=O)[C@]2(C)[C@H](C)CC[C@]3(CCC(=O)[C@H]32)[C@@H](C)[C@@H]1O
4 µg/mL: MIC (Streptococcus pneumoniae [7])
2 µg/mL: MIC (Staphylococcus aureus [1]) | MIC (Staphylococcus aureus [2]) | MIC [3] | MIC [4]

C=C[C@]1(C)C[C@@H](OC(=O)N2Cc3c(N)cccc3C2=O)[C@]2(C)[C@H](C)CC[C@]3(CCC(=O)[C@H]32)[C@@H](C)[C@@H]1O
0.0625 µg/mL: MIC (Staphylococcus aureus [1]) | MIC (Staphylococcus aureus [2]) | MIC [3] | MIC [4] | MIC (Streptococcus pneumoniae [7])

C=C[C@]1(C)C[C@@H](OC(=O)N2Cc3ccc(N)cc3C2=O)[C@]2(C)[C@H](C)CC[C@]3(CCC(=O)[C@H]32)[C@@H](C)[C@@H]1O
0.0625 µg/mL: MIC (Staphylococcus aureus [1]) | MIC (Staphylococcus aureus [2]) | MIC [3] | MIC [4] | MIC (Streptococcus pneumoniae [7])

C=C[C@]1(C)C[C@@H](OC(=O)N2Cc3ccc(NC(=O)CN4CCOCC4)cc3C2=O)[C@]2(C)[C@H](C)CC[C@]3(CCC(=O)[C@H]32)[C@@H](C)[C@@H]1O
0.5 µg/mL: MIC (Staphylococcus aureus [1]) | MIC (Staphylococcus aureus [2]) | MIC [4]
1 µg/mL: MIC [3] | MIC (Streptococcus pneumoniae [7])

C=C[C@]1(C)C[C@@H](OC(=O)N2Cc3ccc(NC(=O)CN4CCN(C)CC4)cc3C2=O)[C@]2(C)[C@H](C)CC[C@]3(CCC(=O)[C@H]32)[C@@H](C)[C@@H]1O
0.5 µg/mL: MIC (Staphylococcus aureus [1]) | MIC (Staphylococcus aureus [2]) | MIC [3] | MIC [4] | MIC (Streptococcus pneumoniae [7])

C=C[C@]1(C)C[C@@H](OC(=O)N2Cc3ccc(NC(=O)CN4CCN(CCO)CC4)cc3C2=O)[C@]2(C)[C@H](C)CC[C@]3(CCC(=O)[C@H]32)[C@@H](C)[C@@H]1O
0.25 µg/mL: MIC [3] | MIC [4]
0.5 µg/mL: MIC (Staphylococcus aureus [1]) | MIC (Staphylococcus aureus [2]) | MIC (Streptococcus pneumoniae [7])

C=C[C@]1(C)C[C@@H](OC(=O)N2Cc3ccc(NC(=O)CCN4CCOCC4)cc3C2=O)[C@]2(C)[C@H](C)CC[C@]3(CCC(=O)[C@H]32)[C@@H](C)[C@@H]1O
0.25 µg/mL: MIC [3] | MIC [4]
0.5 µg/mL: MIC (Staphylococcus aureus [1]) | MIC (Staphylococcus aureus [2]) | MIC (Streptococcus pneumoniae [7])

C=C[C@]1(C)C[C@@H](OC(=O)N2Cc3ccc(NC(=O)CCN4CCN(C)CC4)cc3C2=O)[C@]2(C)[C@H](C)CC[C@]3(CCC(=O)[C@H]32)[C@@H](C)[C@@H]1O
0.5 µg/mL: MIC (Staphylococcus aureus [1]) | MIC (Staphylococcus aureus [2]) | MIC [3] | MIC [4] | MIC (Streptococcus pneumoniae [7])

C=C[C@]1(C)C[C@@H](OC(=O)N2Cc3ccc(NC(=O)CCN4CCN(CCO)CC4)cc3C2=O)[C@]2(C)[C@H](C)CC[C@]3(CCC(=O)[C@H]32)[C@@H](C)[C@@H]1O
4 µg/mL: MIC (Streptococcus pneumoniae [7])
2 µg/mL: MIC (Staphylococcus aureus [1]) | MIC (Staphylococcus aureus [2]) | MIC [3] | MIC [4]
